The results in this text go back to ChEMBL document CHEMBL4229371, “Discovery of [1,2,4]triazolo[3,4-b][1,3,4]thiadiazole derivatives as novel, potent and selective c-Met kinase inhibitors: Synthesis, SAR study, and biological activity” (Eur J Med Chem, 2018).

One experiment relates to SNU-5. As to the kind of experiment: Antiproliferative activity against human SNU5 cells at 5 uM after 72 hrs by Cell Titer-Glo assay. The class given is functional. In outline:
(§1)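 Cell Titer-Glo viability assay. Exponentially growing cells were plated at 4000 per well in RPMI-1640 with 10% FPS and incubated 12 h at 37 °C in 5% CO2. Compound was then added at the indicated final concentrations and cells were held 72 h at 37 °C in 5% CO2. CTG reagent was applied for 10 min at room temperature. Inhibition % = (1 − Vsample/Vvehicle control) × 100.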
Background: In ATP-based viability assays light output follows the ATP content of the culture.

Experiment [1] deals with T1, Hepatocyte growth factor receptor (Homo sapiens, UniProt P08581). As to the kind of experiment: Inhibition of HGF-induced c-MET phosphorylation at Tyr1234/1235 in human MKN45 cells after 1 hr by Western blot analysis. The format is cell-based. Put shortly: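 MKN45 cells were plated at 2x10^4 per well in RPMI-1640 with 10% FPS and treated with a range of doses for 1 h. Lysis was in ice-cold RIPA with protease inhibitors. Lysate holding 30 µg protein (BCA) was run on SDS-PAGE and blotted to PVDF. Membranes were blocked in 5% skim milk, given primary antibody overnight at 4 °C, then HRP secondary for 1 h at room temperature, and read by ECL.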
T1 sequence (P08581 whole entry): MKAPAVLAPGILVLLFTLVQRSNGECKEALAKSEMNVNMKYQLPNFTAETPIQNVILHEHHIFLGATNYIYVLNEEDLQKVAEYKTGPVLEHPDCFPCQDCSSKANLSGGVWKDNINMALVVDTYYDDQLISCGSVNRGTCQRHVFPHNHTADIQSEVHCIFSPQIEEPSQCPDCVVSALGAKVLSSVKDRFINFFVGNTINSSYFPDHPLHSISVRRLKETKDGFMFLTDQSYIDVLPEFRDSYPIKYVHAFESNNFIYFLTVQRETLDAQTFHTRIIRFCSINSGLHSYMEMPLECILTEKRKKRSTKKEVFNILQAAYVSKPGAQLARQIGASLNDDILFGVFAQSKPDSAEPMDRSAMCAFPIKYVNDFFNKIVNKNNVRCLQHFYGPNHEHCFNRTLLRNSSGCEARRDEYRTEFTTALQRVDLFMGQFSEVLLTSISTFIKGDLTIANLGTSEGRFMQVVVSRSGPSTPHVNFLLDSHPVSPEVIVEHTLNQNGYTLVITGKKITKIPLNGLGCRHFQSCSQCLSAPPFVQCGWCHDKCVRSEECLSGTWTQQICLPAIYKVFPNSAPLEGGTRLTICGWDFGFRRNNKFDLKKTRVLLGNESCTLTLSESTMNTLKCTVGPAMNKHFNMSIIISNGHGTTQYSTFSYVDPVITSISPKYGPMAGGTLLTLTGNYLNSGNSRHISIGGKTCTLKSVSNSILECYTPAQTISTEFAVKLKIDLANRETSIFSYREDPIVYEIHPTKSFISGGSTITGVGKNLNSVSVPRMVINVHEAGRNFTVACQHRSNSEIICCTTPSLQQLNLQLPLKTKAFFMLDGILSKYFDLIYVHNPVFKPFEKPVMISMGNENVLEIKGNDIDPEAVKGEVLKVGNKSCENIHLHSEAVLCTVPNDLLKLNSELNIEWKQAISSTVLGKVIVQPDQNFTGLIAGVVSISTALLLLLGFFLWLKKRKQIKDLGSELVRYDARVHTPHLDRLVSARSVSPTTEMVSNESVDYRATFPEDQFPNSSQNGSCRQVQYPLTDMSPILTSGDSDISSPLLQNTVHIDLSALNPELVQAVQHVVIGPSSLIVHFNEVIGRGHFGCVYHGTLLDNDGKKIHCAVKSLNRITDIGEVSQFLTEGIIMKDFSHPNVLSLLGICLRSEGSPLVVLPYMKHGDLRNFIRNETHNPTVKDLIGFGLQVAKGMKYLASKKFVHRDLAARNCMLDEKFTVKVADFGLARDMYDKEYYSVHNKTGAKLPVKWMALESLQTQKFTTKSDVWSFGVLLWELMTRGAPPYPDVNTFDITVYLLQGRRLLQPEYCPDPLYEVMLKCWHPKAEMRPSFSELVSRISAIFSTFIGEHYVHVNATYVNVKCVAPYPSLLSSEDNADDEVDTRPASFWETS
For orientation: Immunoblotting shows a protein as a band on a membrane.

Experiment [2] relates to MKN-45. Description: Antiproliferative activity against human MKN45 cells at 1 uM after 72 hrs by Cell Titer-Glo assay. The class given is functional. In outline:
as §1

Experiment [3] deals with Proto-oncogene tyrosine-protein kinase receptor Ret (Homo sapiens) (UniProt P07949). Description: Inhibition of GST-tagged human RET at 5 uM preincubated for 20 mins followed by [33P]-ATP addition measured after 2 hrs by Hot-Spot kinase assay. Put shortly:
(§2)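 Radiometric filter-binding assay with 5 nM human GST-tagged kinase and substrate. Buffer was 20 mM Hepes pH 7.5, 10 mM MgCl2, 1 mM EGTA, 0.02% Brij35, 0.02 mg/mL BSA, 0.1 mM Na3VO4, 2 mM DTT and 1% DMSO. Compound in DMSO was preincubated with kinase for 20 min at room temperature. 33P-ATP was then added and the reaction ran 2 h at room temperature. IC50 values came from curve fitting.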

Experiment [4] deals with EBC-1. Description: Antiproliferative activity against human EBC1 cells after 72 hrs by Cell Titer-Glo assay. The class given is functional, cell-based. The conditions noted are these: EBC-1, 72 h. Put shortly: as §1
The target of experiment [5] is T2, Receptor-type tyrosine-protein kinase FLT3 (Homo sapiens, UniProt P36888).
T2 sequence (P36888 whole entry): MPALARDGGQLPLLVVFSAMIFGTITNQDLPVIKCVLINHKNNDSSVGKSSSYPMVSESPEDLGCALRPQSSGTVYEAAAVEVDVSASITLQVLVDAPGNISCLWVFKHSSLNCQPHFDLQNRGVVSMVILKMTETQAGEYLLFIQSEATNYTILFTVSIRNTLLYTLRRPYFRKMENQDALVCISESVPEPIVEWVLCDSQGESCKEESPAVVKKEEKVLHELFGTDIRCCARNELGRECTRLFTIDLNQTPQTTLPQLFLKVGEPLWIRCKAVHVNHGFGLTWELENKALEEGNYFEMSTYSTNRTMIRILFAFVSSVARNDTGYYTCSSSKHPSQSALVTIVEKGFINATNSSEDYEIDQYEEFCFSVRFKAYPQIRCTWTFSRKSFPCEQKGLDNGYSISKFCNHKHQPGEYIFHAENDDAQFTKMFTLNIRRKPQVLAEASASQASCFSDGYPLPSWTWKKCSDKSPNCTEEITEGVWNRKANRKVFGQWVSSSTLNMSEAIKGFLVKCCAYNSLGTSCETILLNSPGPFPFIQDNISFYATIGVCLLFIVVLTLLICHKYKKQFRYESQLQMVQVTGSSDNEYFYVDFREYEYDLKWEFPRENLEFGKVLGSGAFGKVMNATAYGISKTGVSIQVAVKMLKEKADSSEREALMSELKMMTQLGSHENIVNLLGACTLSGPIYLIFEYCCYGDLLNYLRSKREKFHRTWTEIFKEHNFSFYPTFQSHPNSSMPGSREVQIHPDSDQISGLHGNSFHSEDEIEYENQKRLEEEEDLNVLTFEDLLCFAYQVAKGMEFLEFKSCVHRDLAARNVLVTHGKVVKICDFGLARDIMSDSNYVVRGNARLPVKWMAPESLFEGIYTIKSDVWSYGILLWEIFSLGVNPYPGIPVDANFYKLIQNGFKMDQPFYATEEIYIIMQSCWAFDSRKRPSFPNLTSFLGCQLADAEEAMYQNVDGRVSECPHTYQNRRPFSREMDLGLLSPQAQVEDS
Description: Inhibition of GST-tagged human FLT3 preincubated for 20 mins followed by [33P]-ATP addition measured after 2 hrs by Hot-Spot kinase assay. Put shortly:
as §2

Experiment [6] deals with BDNF/NT-3 growth factors receptor (Homo sapiens) (UniProt Q16620). As to the kind of experiment: Inhibition of GST-tagged human TRKB at 5 uM preincubated for 20 mins followed by [33P]-ATP addition measured after 2 hrs by Hot-Spot kinase assay. Put shortly:
as §2

Experiment [7] concerns the target Tyrosine-protein kinase Lck (Homo sapiens) (UniProt P06239). As to the kind of experiment: Inhibition of GST-tagged human LCK at 5 uM preincubated for 20 mins followed by [33P]-ATP addition measured after 2 hrs by Hot-Spot kinase assay. In outline: as §2
For experiment [8], the target named is T1, Hepatocyte growth factor receptor. As to the kind of experiment: Inhibition of GST-tagged human c-MET preincubated for 20 mins followed by [33P]-ATP addition and measured after 2 hrs by Hot-Spot kinase assay.
The subject of experiment [9] is MKN-45. As to the kind of experiment: Antiproliferative activity against human MKN45 cells at 5 uM after 72 hrs by Cell Titer-Glo assay. The class given is functional. Put shortly:
as §1

The target in experiment [10] is Angiopoietin-1 receptor (Homo sapiens) (UniProt Q02763). Description: Inhibition of GST-tagged human TIE2 at 5 uM preincubated for 20 mins followed by [33P]-ATP addition measured after 2 hrs by Hot-Spot kinase assay. Put shortly: as §2
The target of experiment [11] is Vascular endothelial growth factor receptor 2 (Homo sapiens) (UniProt P35968). Description: Inhibition of GST-tagged human KDR at 5 uM preincubated for 20 mins followed by [33P]-ATP addition measured after 2 hrs by Hot-Spot kinase assay. Put shortly: as §2
In experiment [12] the target is Tyrosine-protein kinase ABL1 (Homo sapiens) (UniProt P00519). As to the kind of experiment: Inhibition of GST-tagged human ABL1 at 5 uM preincubated for 20 mins followed by [33P]-ATP addition measured after 2 hrs by Hot-Spot kinase assay. Put shortly: as §2
The target of experiment [13] is Tyrosine-protein kinase receptor UFO (Homo sapiens) (UniProt P30530). Description: Inhibition of GST-tagged human AXL at 5 uM preincubated for 20 mins followed by [33P]-ATP addition measured after 2 hrs by Hot-Spot kinase assay. In outline:
as §2

Experiment [14] deals with EBC-1. Description: Antiproliferative activity against human EBC1 cells at 1 uM after 72 hrs by Cell Titer-Glo assay. The format is functional. In outline:
as §1

The subject of experiment [15] is EBC-1. As to the kind of experiment: Antiproliferative activity against human EBC1 cells at 5 uM after 72 hrs by Cell Titer-Glo assay. The class given is functional. Put shortly: as §1
Experiment [16] has as its target ALK tyrosine kinase receptor (Homo sapiens) (UniProt Q9UM73). Description: Inhibition of GST-tagged human ALK at 5 uM preincubated for 20 mins followed by [33P]-ATP addition measured after 2 hrs by Hot-Spot kinase assay. In outline:
as §2

The target of experiment [17] is Platelet-derived growth factor receptor alpha (Homo sapiens) (UniProt P16234). As to the kind of experiment: Inhibition of GST-tagged human PDGFRalpha at 5 uM preincubated for 20 mins followed by [33P]-ATP addition measured after 2 hrs by Hot-Spot kinase assay. In outline:
as §2

Experiment [18] has as its target Receptor-type tyrosine-protein kinase FLT3 (Homo sapiens) (UniProt P36888). As to the kind of experiment: Inhibition of GST-tagged human FLT3 at 5 uM preincubated for 20 mins followed by [33P]-ATP addition measured after 2 hrs by Hot-Spot kinase assay. Put shortly: as §2
Experiment [19] has as its target Mast/stem cell growth factor receptor Kit (Homo sapiens) (UniProt P10721). Description: Inhibition of GST-tagged human c-KIT at 5 uM preincubated for 20 mins followed by [33P]-ATP addition measured after 2 hrs by Hot-Spot kinase assay. Put shortly:
as §2

In experiment [20] the target is Vascular endothelial growth factor receptor 1 (Homo sapiens) (UniProt P17948). As to the kind of experiment: Inhibition of GST-tagged human FLT1 at 5 uM preincubated for 20 mins followed by [33P]-ATP addition measured after 2 hrs by Hot-Spot kinase assay. In outline: as §2
Sequence of Vascular endothelial growth factor receptor 1 (Homo sapiens) (P17948 whole entry): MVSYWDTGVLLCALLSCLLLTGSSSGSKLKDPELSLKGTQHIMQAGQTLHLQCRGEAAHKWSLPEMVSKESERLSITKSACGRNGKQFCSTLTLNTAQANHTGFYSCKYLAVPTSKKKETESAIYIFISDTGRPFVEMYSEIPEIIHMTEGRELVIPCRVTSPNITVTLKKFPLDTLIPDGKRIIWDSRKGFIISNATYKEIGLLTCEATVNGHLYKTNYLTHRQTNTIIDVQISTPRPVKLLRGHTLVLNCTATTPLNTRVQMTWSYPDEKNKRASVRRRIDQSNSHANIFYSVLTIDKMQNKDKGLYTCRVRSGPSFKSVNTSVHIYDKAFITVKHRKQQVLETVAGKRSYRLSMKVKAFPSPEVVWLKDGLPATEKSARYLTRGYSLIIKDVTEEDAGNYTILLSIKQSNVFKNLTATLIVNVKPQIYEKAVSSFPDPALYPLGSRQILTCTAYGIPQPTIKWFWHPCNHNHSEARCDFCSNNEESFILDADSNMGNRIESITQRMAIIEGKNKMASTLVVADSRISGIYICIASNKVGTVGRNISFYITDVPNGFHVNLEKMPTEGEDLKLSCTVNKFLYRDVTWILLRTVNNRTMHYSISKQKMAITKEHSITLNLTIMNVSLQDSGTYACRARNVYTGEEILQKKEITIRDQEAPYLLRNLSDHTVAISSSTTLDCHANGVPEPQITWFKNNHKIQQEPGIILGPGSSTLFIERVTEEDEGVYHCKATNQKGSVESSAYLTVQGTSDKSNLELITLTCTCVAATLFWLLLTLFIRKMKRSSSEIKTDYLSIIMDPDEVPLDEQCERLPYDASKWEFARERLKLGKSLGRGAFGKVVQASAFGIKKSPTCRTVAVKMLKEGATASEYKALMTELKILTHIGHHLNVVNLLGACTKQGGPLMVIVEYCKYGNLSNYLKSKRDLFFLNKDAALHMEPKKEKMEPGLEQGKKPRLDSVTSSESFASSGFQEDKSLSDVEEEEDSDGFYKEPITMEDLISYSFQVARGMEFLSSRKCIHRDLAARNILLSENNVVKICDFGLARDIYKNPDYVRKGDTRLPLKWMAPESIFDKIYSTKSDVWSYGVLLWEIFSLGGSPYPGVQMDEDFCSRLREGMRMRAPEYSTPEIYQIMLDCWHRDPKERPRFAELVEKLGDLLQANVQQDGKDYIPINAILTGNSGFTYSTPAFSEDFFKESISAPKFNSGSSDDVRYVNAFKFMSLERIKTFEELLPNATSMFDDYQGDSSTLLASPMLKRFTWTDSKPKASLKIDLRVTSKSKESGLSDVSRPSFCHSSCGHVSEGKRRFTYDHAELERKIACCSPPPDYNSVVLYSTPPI

Sequence of Proto-oncogene tyrosine-protein kinase receptor Ret (Homo sapiens) (P07949 whole entry): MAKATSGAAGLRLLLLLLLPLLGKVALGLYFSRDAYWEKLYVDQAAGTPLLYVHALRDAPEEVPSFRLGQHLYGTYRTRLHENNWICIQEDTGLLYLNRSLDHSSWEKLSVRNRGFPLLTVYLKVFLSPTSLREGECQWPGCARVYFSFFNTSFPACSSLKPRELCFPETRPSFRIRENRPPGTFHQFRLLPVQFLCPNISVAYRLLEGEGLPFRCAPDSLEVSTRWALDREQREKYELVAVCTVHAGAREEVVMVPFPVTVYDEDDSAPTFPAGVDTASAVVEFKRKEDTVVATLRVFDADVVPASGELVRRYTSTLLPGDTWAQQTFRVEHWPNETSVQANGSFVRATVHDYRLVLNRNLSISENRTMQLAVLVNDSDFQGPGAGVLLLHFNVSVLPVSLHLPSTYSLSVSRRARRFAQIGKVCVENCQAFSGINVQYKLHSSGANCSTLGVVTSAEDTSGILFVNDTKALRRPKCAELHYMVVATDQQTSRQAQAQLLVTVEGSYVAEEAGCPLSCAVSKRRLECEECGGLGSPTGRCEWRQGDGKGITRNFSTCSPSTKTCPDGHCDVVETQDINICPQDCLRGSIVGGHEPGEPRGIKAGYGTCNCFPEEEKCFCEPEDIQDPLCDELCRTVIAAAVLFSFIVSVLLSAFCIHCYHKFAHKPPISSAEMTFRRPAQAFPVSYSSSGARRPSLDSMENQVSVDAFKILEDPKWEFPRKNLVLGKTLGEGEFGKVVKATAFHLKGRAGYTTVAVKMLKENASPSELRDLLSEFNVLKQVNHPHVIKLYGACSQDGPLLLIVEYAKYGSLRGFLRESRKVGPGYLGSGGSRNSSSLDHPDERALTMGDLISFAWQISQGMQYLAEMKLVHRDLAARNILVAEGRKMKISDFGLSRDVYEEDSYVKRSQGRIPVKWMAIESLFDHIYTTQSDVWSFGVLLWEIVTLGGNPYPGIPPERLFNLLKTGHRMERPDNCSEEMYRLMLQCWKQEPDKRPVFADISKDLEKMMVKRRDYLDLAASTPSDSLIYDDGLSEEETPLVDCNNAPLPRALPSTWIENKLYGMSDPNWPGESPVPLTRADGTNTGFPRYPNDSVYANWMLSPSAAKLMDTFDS
Sequence of Tyrosine-protein kinase Lck (Homo sapiens) (P06239 2-509 limits assumed): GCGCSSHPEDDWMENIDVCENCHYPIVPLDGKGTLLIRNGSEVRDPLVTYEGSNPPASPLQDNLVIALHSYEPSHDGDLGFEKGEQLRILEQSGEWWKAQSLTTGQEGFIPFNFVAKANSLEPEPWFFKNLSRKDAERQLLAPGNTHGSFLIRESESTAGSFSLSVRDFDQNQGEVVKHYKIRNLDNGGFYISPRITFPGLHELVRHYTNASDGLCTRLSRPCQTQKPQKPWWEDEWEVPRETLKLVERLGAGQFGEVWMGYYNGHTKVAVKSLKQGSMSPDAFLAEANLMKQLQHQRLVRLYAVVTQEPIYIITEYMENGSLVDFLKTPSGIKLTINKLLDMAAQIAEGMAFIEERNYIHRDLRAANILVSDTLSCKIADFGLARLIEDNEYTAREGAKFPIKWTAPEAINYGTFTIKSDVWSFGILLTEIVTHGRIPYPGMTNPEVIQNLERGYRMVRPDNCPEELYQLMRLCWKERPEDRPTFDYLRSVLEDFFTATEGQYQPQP

For orientation: inhibition means the change of the read-out against control, counted positive when it falls. What is called IC50 is the concentration that inhibits the measured activity by half. Lower therefore signals greater potency. Consider `COc1ccc2c(OCc3nnc4sc(-c5cnn(C)c5)nn34)ccnc2c1`, for which the Activity with SNU-5 is recorded as 68.7%; in the experiment on MKN-45 [2], 73.6%; with MKN-45 [9], 71.9%; with EBC-1 [14] it was 90.9%; with EBC-1 [15], 84.4%. Further, the inhibition result in experiment [1] was “Dose-dependent effect”; in experiment [3], -0.73%; in [6] it was 0.04%; in [7], -0.81%; in [10], -7.71%; in experiment [11] it was -3.93%. The inhibition in experiment [12] was 14.9%; in experiment [13] it was 11.1%; in experiment [16] it was -1.59%; in [17] it was -3.29%; in experiment [18], 69.7%; in [19] it was 10.9%. In addition, in experiment [20], the inhibition came to 0.28%. The IC50 with EBC-1 [4] was found to be 88 nM; in experiment [5] it was 1370 nM; in [8], 2.02 nM.
